What all share (format): functional, cell-based
One test concerns MCF7. Kind of test: Antiproliferative activity against human MCF7 cells after 72 hrs by MTT assay. Conditions: MCF7, 72 h. A digest of the protocol: (§1)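 Six human breast carcinoma lines of differing molecular and phenotypic character were each exposed to a range of concentrations for 72 h. Proliferation was read by MTT. Results are given as mean percent viability, with IC₅₀ ± SEM calculated per cell line.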
(In general: Tetrazolium dyes change colour on reduction, which living cells bring about.)

The subject of another test is MDA-MB-468. Kind of test: Antiproliferative activity against human MDA-MB-468 cells after 72 hrs by MTT assay. Particulars: MDA-MB-468, 72 h. The procedure, abridged:
as §1

The subject of the next test is MDA-MB-231. Kind of test: Antiproliferative activity against human MDA-MB-231 cells after 72 hrs by MTT assay. Conditions: MDA-MB-231, 72 h. A digest of the protocol: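 MDA-MB-231 triple-negative breast cancer cells were exposed to a range of concentrations for 72 h. Proliferation was read by MTT. Results are given as mean percent viability versus concentration, with IC₅₀ ± SEM calculated from the curve.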

For another test, the system named is T47D. Kind of test: Antiproliferative activity against human T47D cells after 72 hrs by MTT assay. A digest of the protocol:
as §1

The test system of another test is BT-474. Kind of test: Antiproliferative activity against human BT474 cells after 72 hrs by MTT assay. Particulars: BT-474, 72 h. The procedure, abridged: as §1
A further test deals with SK-BR-3. Kind of test: Antiproliferative activity against human SKBR3 cells after 72 hrs by MTT assay. Particulars: SK-BR-3, 72 h. The procedure, abridged:
as §1

This note sets out measurements from ChEMBL document CHEMBL4177624, “Rationally designed hecogenin thiosemicarbazone analogs as novel MEK inhibitors for the control of breast malignancies” (Bioorg Med Chem, 2017).

Structures are written as SMILES.

Take `C[C@@H]1CC[C@@]2(OC1)O[C@H]1C[C@H]3[C@@H]4CC[C@H]5C[C@@H](OC(=O)c6ccc(C#N)cc6)CC[C@]5(C)[C@H]4CC(=O)[C@]3(C)[C@H]1[C@@H]2C`: the IC50 in the test on MCF7 is 33.2 µM; in the test with MDA-MB-468 it was 32.6 µM; in the test on MDA-MB-231, 25.7 µM; in the test on T47D, more than 40 µM; in the test on BT-474, 35 µM; in the test on SK-BR-3 it was 34.7 µM.

`C[C@@H]1CC[C@@]2(OC1)O[C@H]1C[C@H]3[C@@H]4CC[C@H]5C[C@@H](O)CC[C@]5(C)[C@H]4C/C(=N\NC(=S)Nc4ccccc4[N+](=O)[O-])[C@]3(C)[C@H]1[C@@H]2C`: the IC50 in the test with MCF7 turned out to be 5 µM; with MDA-MB-468, 6.1 µM; in the test with MDA-MB-231, 4.3 µM; in the test with T47D, 9 µM; with BT-474, 6.9 µM; in the test with SK-BR-3, 5.5 µM.

In the case of `C[C@@H]1CC[C@@]2(OC1)O[C@H]1C[C@H]3[C@@H]4CC[C@H]5C[C@@H](O)CC[C@]5(C)[C@H]4C/C(=N\NC(=S)Nc4ccccc4C(F)(F)F)[C@]3(C)[C@H]1[C@@H]2C`, the IC50 was 2.2 µM in the test on MCF7; 2.7 µM in the test with MDA-MB-468; 2.1 µM in the test with MDA-MB-231; 2.4 µM with T47D; 3.1 µM in the test with BT-474; 2.1 µM in the test with SK-BR-3.

On to `C[C@@H]1CC[C@@]2(OC1)O[C@H]1C[C@H]3[C@@H]4CC[C@H]5C[C@@H](O)CC[C@]5(C)[C@H]4C/C(=N\NC(=S)Nc4ccc(Cl)cc4)[C@]3(C)[C@H]1[C@@H]2C`, for which the concentration for half-maximal inhibition (IC50) with MCF7 was found to be 12 µM; in the test with MDA-MB-468, 12.8 µM; with MDA-MB-231, 11.5 µM; in the test on T47D it was 15.1 µM; in the test with BT-474 it was 11.8 µM; in the test on SK-BR-3 it was 14.8 µM.

Turning to `C[C@@H]1CC[C@@]2(OC1)O[C@H]1C[C@H]3[C@@H]4CC[C@H]5C[C@@H](OC(=O)c6ccco6)CC[C@]5(C)[C@H]4CC(=O)[C@]3(C)[C@H]1[C@@H]2C`, the IC50 with MCF7, in the test on MDA-MB-468, in the test on MDA-MB-231, with T47D, with BT-474 and with SK-BR-3 was more than 40 µM throughout.

For `Cc1ccc(S(=O)(=O)NC(=O)N/N=C2\C[C@H]3[C@@H](CC[C@H]4C[C@@H](O)CC[C@@]43C)[C@@H]3C[C@@H]4O[C@]5(CC[C@@H](C)CO5)[C@@H](C)[C@@H]4[C@@]23C)cc1`, the IC50 was 29.3 µM in the test with MCF7; 36.4 µM in the test with MDA-MB-468; 28 µM in the test with MDA-MB-231; more than 40 µM in the test with T47D; more than 40 µM with BT-474; 31 µM with SK-BR-3.

On to `C[C@@H]1CC[C@@]2(OC1)O[C@H]1C[C@H]3[C@@H]4CC[C@H]5C[C@@H](O)CC[C@]5(C)[C@H]4C/C(=N\NC(=O)Nc4cccc(Cl)c4)[C@]3(C)[C@H]1[C@@H]2C`, for which the IC50 with MCF7 was 9.7 µM; in the test with MDA-MB-468, 10.9 µM; with MDA-MB-231 it was 10 µM; with T47D, 13 µM; with BT-474, 12 µM; with SK-BR-3, 9.8 µM.

Take `C[C@@H]1CC[C@@]2(OC1)O[C@H]1C[C@H]3[C@@H]4CC[C@H]5C[C@@H](OC(=O)c6ccccc6Cl)CC[C@]5(C)[C@H]4CC(=O)[C@]3(C)[C@H]1[C@@H]2C`: the IC50 in the test with MCF7, in the test with MDA-MB-468, with MDA-MB-231, in the test with T47D, with BT-474 and with SK-BR-3 was more than 40 µM throughout.

On to `COc1ccccc1NC(=S)N/N=C1\C[C@H]2[C@@H](CC[C@H]3C[C@@H](O)CC[C@@]32C)[C@@H]2C[C@@H]3O[C@]4(CC[C@@H](C)CO4)[C@@H](C)[C@@H]3[C@@]12C`, for which the IC50 came out at 7.1 µM with MCF7; 7.5 µM with MDA-MB-468; 6.8 µM with MDA-MB-231; 10.2 µM in the test on T47D; 8.8 µM in the test on BT-474; 7.5 µM in the test on SK-BR-3.

By IC50 is commonly meant the concentration that inhibits the measured activity by half. Read a low IC50 as inhibition by little substance.
